Experimental data published in ChEMBL document CHEMBL1157478, “Pyrrolo[2,1-c][1,4]benzodiazepine-beta-glucuronide prodrugs with a potential for selective therapy of solid tumors by PMT and ADEPT strategies” (Bioorg Med Chem Lett, 2008).
Activity calls are given as the source filed them. The calls are words filed in the database; no cut-off is given here.

Experiments:
HT-29 [1] = test: Induction of cell shrinkage in human HT29 cells after 2 hrs; format: functional, cell-based
How it was run: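 HT-29 adenocarcinoma cells were incubated 2 h with compound alone. Morphology (shrinkage) was examined under the microscope against untreated control cells.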

HT-29 [2] = test: Cytotoxicity against human HT29 cells by MTT assay; format: functional, cell-based
HT-29 [3] = test: Activation factor, ratio of IC50 for human HT29 cells to IC50 for human HT29 cells in presence of beta-glucuronidase; format: functional
HT-29 [4] = test: Cytotoxicity against human HT29 cells in presence of beta-glucuronidase by MTT assay; format: functional, cell-based
HT-29 [5] = test: Induction of cell shrinkage in human HT29 cells after 2 hrs in presence of beta-glucuronidase; format: functional, cell-based
How it was run: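 HT-29 adenocarcinoma cells were incubated 2 h with compound plus the enzyme beta-glucuronidase. Shrinkage was scored by microscopic examination of cell morphology against untreated control cells.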

| Compound | Activity (HT-29 [1]) | IC50 (HT-29 [2]) | Ratio IC50 (HT-29 [3]) | IC50 (HT-29 [4]) | Activity (HT-29 [5]) |
| --- | --- | --- | --- | --- | --- |
| COc1cc2c(cc1O)N=C[C@@H]1CCCN1C2=O | Active | 30.19 µmol |  |  |  |
| COc1cc2c(cc1OCCCCCOc1cc3c(cc1OC)C(=O)N1CCC[C@H]1C(O)N3C(=O)OCc1ccc(O[C@@H]3O[C@H](C(=O)O)[C@@H](O)[C@H](O)[C@H]3O)c([N+](=O)[O-])c1)NC(=O)[C@@H]1CCCN1C2=O (stereo partly specified) |  | 2690 µmol | 208.85 | 12.88 µmol |  |
| COc1cc2c(cc1OCCCCCOc1cc3c(cc1OC)C(=O)N1CCC[C@H]1C(=O)N3)N=C[C@@H]1CCCN1C2=O |  | 8.12 µmol |  |  |  |
| COc1cc2c(cc1OCc1ccccc1)N(C(=O)OCc1ccc(O[C@@H]3O[C@H](C(=O)O)[C@@H](O)[C@H](O)[C@H]3O)c([N+](=O)[O-])c1)C(O)[C@@H]1CCCN1C2=O (stereo partly specified) | inactive | 5280 µmol | 126.67 | 41.68 µmol | Active |
